This data set in a line: Toxicity liver stage against HepG2, at 10uM. In kind it is cell-based. On the set-up: test concentration 10 uM, cell line HepG2-A16-CD81EGFP. To be noted: human, HepG2-A16-CD81EGFP cells; read-out: INHIBITION
Summed up: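 Uninfected HepG2-A16-CD81EGFP cells, 3 × 10^3 per well, 1536-well, plated on prespotted compound at 10 μM final, parasite-free screening media added to match infected plates; puromycin 10 μM positive, DMSO 0.5% negative; run in parallel with 48 h PbLuc assay at 37 °C, 5% CO2; viability by CellTiter-Glo luminescence, normalized to controls.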

The structures appear in SMILES notation.

`O=C(Cn1cnnn1)NCC1(O)CCCc2ccccc21` (configuration not stated): the cytotoxicity at 10 µM was -42.3%.
For `O=C(NCCNc1ncccn1)c1cnc(-c2ccccc2)nc1` the value was 12.1%; for `C1CN(c2nc(C3CC3)ns2)CCO1`, -2.4%.
For `Cc1nc(COc2ccc(N(C)S(C)(=O)=O)cc2)sc1C` the value was -2.75%; for `Cc1ccc(C2c3c(n[nH]c3C)N=C3COC(=O)C32)cc1C` (configuration not stated), 74.9%; for `COc1ccc(O)c(C(=O)NCC2CCCN(C3CCOCC3)C2)c1` (configuration not stated), -3.23%.
For `Cc1nc(CN2CCCn3c(nc(Cn4cncn4)cc3=O)C2)cs1` the value was 3.75%; for `CC(C)(C(=O)NCc1ccccc1F)n1cc(Br)cn1`, 0.296%.
As for `Cc1ccc(N2CC[C@@H](NC(=O)c3cnccn3)[C@H](O)C2)nn1`, the cytotoxicity at 10 µM was -6.79%.
In the case of `CCc1nccn1C1CCCN(C(=O)c2ccc(OC)c(OC)c2)C1` (configuration not stated), the cytotoxicity at 10 µM was -20.6%.
For `Cc1nc(C)n(CC2CCCN2CC(=O)NCCc2ccccc2)n1` (configuration not stated) the value was -16.5%.
As for `CN(Cc1nc(C2CC2)no1)C1CCS(=O)(=O)C1` (configuration not stated), the figure is 13.2%; as for `COc1cccc(F)c1CN1CCC(c2nccc(C)n2)C1` (configuration not stated), 5.29%.
As for `Cn1ncc(N2CCOC(CCNC(=O)N3CCCCC3)C2)cc1=O` (configuration not stated), the figure is -1.25%.
On to `Cc1ccc(C(=O)N2C[C@H]3CNC[C@H]3C2)cn1`, for which the cytotoxicity at 10 µM is -1.16%.
As for `CCc1nnc(Nc2cc(C)nc(C3CCN(c4ncccn4)C3)n2)s1` (configuration not stated), the figure is 3.07%.
As for `COc1ccc(CN2CC[C@@H]3CN(S(C)(=O)=O)CCO[C@@H]3C2)cc1`, the figure is -1.55%; as for `Cc1cccc(CN2C[C@@H](CN3CCCN(C)CC3)[C@@H](CO)C2)n1`, -7.57%; as for `CCC(NC(=O)c1coc(COc2cccc(F)c2F)n1)C(=O)NC` (configuration not stated), 1.03%.
For `CCN(CCNC(=O)C1CCCN(C(C)=O)C1)c1ccccc1C` (configuration not stated) the value was 4.87%; for `CN(Cc1nncn1C)C(=O)c1cc(COc2ccccc2)[nH]n1`, 9.23%.
Take `CCN1CCN(C)C2(CCN(Cc3cccc(C)n3)CC2)C1=O`: the cytotoxicity at 10 µM is 2%.
As for `Cc1nnc(N2CCCC3(CN(Cc4cccnc4)CCO3)C2)o1` (configuration not stated), the figure is 4.96%.
On to `Cc1cc(C)cc(C(=O)NCCCC2(C3OCCO3)CCOCC2)c1`, for which the cytotoxicity at 10 µM worked out at 9.4%.
For the molecule `Cc1cccc(C)c1Nc1noc2c1CN(C(=O)c1ccn(C)n1)CC2`, the cytotoxicity at 10 µM came out at 5.69%.
In the case of `Cc1cccnc1CN1CCOC(Cc2cccc3ccccc23)C1` (configuration not stated), the cytotoxicity at 10 µM is -2.43%.
For `O=S(=O)(C1CC1)N1CCc2ncc(Cn3cccn3)n2CC1` the value was 9.58%.
For `OC1CCN(c2ccnc(NCCc3ccccc3Cl)n2)CC1`, the cytotoxicity at 10 µM is 16.5%.
As for `CCOC(=O)C1(NCC(=O)Nc2cc(C)ccc2OC)CCCC1`, the figure is 6.9%; as for `Cc1cc(C)c(Cn2cncn2)cc1CN1CCC(CN)C1` (configuration not stated), -11.3%; as for `OC(CN1CCN(CC2CCCCC2)CC1)c1ccccc1` (configuration not stated), 1.53%.
For `COCc1ccc(C(=O)N2CCC(c3nccn3CC3CC3)CC2)o1` the value was -2.81%.
For `CC(C)N(CCNC(=O)c1[nH]nc2ccc(I)cc12)C(C)C` the value was -41.1%; for `Cc1cnn(C2CN(CC(=O)N(C)Cc3cccs3)C2)c1`, -16.1%.
On to `Nc1cc2c(nn1)CCN(C(=O)c1ccccc1Oc1cccnc1)C2`, for which the cytotoxicity at 10 µM is -6.21%.
For `c1coc(-c2nc(CNCCn3cccn3)cs2)c1` the value was -13.8%; for `c1cnc(N2C[C@H]3CCN(CCN4CCCC4)C[C@H]3C2)cn1`, -114%.
For `Cc1nc2c(c(N3CC=CC3)n1)CCN(c1ncccc1C(N)=O)CC2` the value was -10.2%; for `COc1ccc(C2OC(COc3ccc(C)cc3)=NN2C(C)=O)cc1` (configuration not stated), -6.19%.
For `COCCCN(CCOC)C(=O)Nc1ccc(C)cc1C` the value was 4.16%; for `Cc1nc(C)n(CC2CCCN(CCc3ccccc3)C2)n1` (configuration not stated), -3.12%.
Take `CSCc1cccc(S(=O)(=O)NCCCn2ccnc2)c1`: the cytotoxicity at 10 µM came to 4.51%.
For `CN(Cc1cnc(C(C)(C)C)nc1)Cc1nc2ccc(F)cc2[nH]1` the value was -12.3%.
For `C[C@@H]1C(=O)NC[C@H]2CN(Cc3ccsc3)C[C@H]21` the value was 4.22%; for `O=C(c1cc2cc(F)ccc2[nH]1)N1CCCCC1Cn1cccn1` (configuration not stated), -8.91%; for `COc1ccc(CCC(=O)N2CCCCC2Cn2cccn2)cc1F` (configuration not stated), -8.7%.
As for `O=C(CN1CCN(C(=O)c2sccc2C2CC2)CC1)NC1CC1`, the figure is -3.75%; as for `N#CCC(=O)NCc1nnc2n1CCN(Cc1nccs1)C2`, -149%.
As to `CC(=O)c1c(C)nn(S(=O)(=O)c2ccc(F)cc2)c1C`, the cytotoxicity at 10 µM turned out to be 3.25%.
As for `CN(C)CC(=O)N1CCc2ncnc(-c3cncnc3)c2CC1`, the figure is -2.42%.
As for `NC(=O)CN1CCC(NC(=O)c2ccn(-c3cccc(F)c3)n2)CC1`, the figure is 13.4%; as for `Cc1nnc(C(C)NCC2(c3ccc(Cl)cc3)CCCC2)o1` (configuration not stated), 8.29%.
For `Cc1nc2ccc(C(=O)N3CC[C@H](O)[C@@H](N4CCOCC4)CC3)cc2[nH]1` the value was -8.32%; for `COCCn1ccc2c(C(=O)Nc3nc4c(s3)CCC4)cccc21`, 1.82%; for `CCC(C)N(Cc1ccncc1)Cc1cccc(Cn2cccn2)c1` (configuration not stated), -45.1%.
On to `Cc1cc(NC(=O)c2ccc(N3CCOCC3)c(F)c2)[nH]n1`, for which the cytotoxicity at 10 µM is -33.9%.
Regarding `Cc1cc2nc(SCC(=O)N3CCCC3)n(Cc3ccco3)c(O)c-2n1`, the cytotoxicity at 10 µM came to 7.19%.
For `Cn1cccc1C(=O)N1CCc2onc(Cn3cccn3)c2C1` the value was -4.72%; for `NC(=O)c1cc(C2CCCN(CCOCC3CC3)C2)n[nH]1` (configuration not stated), -11.5%; for `Cc1nc(C)n(CC2CN(CCCOc3ccccc3)CCO2)n1` (configuration not stated), -0.924%.
As for `O=C(C1CCCO1)N1CCC(O)(Cn2ccc3ccncc32)CC1` (configuration not stated), the figure is -29.9%; as for `CC(C)(CNc1c(C#N)cnc2ccc(Cl)cc12)C(N)=O`, 9.19%; as for `COc1ccc(C(C)NCc2cccs2)cc1Cn1cccn1` (configuration not stated), 10.2%.
As for `Cc1nc(C)n(CC2CCCN2CCC(=O)N2CCCCC2)n1` (configuration not stated), the figure is -2.67%.
For the molecule `Cc1ccc(N2CCCc3sc(C(=O)NCc4cccnc4)nc32)nn1`, the cytotoxicity at 10 µM is -2.96%.
For `Cn1cc(CN2CCC(c3cc(COc4cccc(Cl)c4)[nH]n3)C2)cn1` (configuration not stated) the value was -2.93%.
As for `Cc1nc(CN2CCOCC2c2[nH]ncc2C)cs1` (configuration not stated), the figure is 2.15%; as for `Cc1nsc(NC(=O)N2CCCCC2CCO)n1` (configuration not stated), -45.7%.
As for `Cc1ccc(-c2nc(CNCC3CN(C)CCO3)co2)cc1` (configuration not stated), the figure is -14.4%; as for `Cc1nc(CN2CCCN(C(=O)C(C)OCC3CC3)CC2)cs1` (configuration not stated), -3.87%.
Take `CCOCC(=O)N(Cc1ccco1)c1ccc(OC)c(F)c1`: the cytotoxicity at 10 µM is -2.75%.
As for `CC(C)c1nc(CN(C)C2CCN(CCNS(C)(=O)=O)C2)no1` (configuration not stated), the figure is -8.48%.
For `CCNc1cc2c(nn1)CCN(C(=O)Cc1noc3ccccc13)C2` the value was -7.42%; for `CCn1ccnc1CN(C)c1cc(OC)ncn1`, -37.5%.
As for `CCc1noc(C(C)N2CCC(C)CC2)n1` (configuration not stated), the figure is -7.6%.
Consider `Cc1ncsc1CCn1ccnc1-c1cc2n(n1)CCCNC2`, for which the cytotoxicity at 10 µM is -0.434%.
For `N#Cc1cccc(C(=O)N2CCC3(CCC(=O)N(C4CC4)C3)CC2)c1` the value was 0.194%.
For `CN1CCOC(CNCCCOc2ccc(C#N)cc2)C1` (configuration not stated) the value was 6.91%.
For `CC(=O)N1CC[C@@]2(O)CCCC[C@H]2[C@@H]1c1ccc2c(c1)OCO2` the value was 15.4%; for `O=C(c1cccc2cc[nH]c12)N1CCC2(CCOC2)C1` (configuration not stated), -152%.
Turning to `O=C(CCn1c(=O)oc2ccccc21)NCC(O)c1ccc(Cl)cc1` (configuration not stated), the cytotoxicity at 10 µM is -1.25%.
As for `COc1ccc(CNC(=O)NCC(O)(c2cccs2)C2CC2)cc1` (configuration not stated), the figure is 0.227%.
As for `Cc1nnsc1C(=O)NCc1cccnc1N1CCc2ccccc2C1`, the figure is 10.8%; as for `COc1cc(OC)c(CNC(=O)NCc2ccc(C#N)cc2)c(OC)c1`, 8.01%; as for `Cc1cc(C(=O)N2CCN(Cn3cc(Cl)cn3)CC2)on1`, -6.81%.
As for `Cc1ccc(NCc2cccc3cn[nH]c23)cc1OC1CCOC1` (configuration not stated), the figure is 1.44%; as for `O=C(c1c[nH]c2ncccc12)N(Cc1ccco1)C1CCCC1`, 2.07%; as for `Cc1nccn1CC1CCCN1S(=O)(=O)Cc1ccon1` (configuration not stated), -9.57%.
In the case of `CSc1nc(N)c2c(n1)N=C1COC(=O)C1C2c1cccc(O)c1` (configuration not stated), the cytotoxicity at 10 µM was found to be 32.8%.
`O=C(NCC(O)c1ccoc1)Nc1cccs1` (configuration not stated): the cytotoxicity at 10 µM was -11.1%.
As for `O=C(c1ccn(-c2ccccc2)n1)N1CCCC(n2cccn2)C1` (configuration not stated), the figure is -10.8%; as for `Cc1nn(C)c(C)c1C1CCCN1CC(=O)N(C)c1nccs1` (configuration not stated), -1.32%; as for `O=C1CCCN1Cc1nnc2n1CCCN(C(=O)c1ccco1)C2`, 8.3%.
For `Cc1nc(CN2CCCCC2Cn2cccn2)nc2ccccc12` (configuration not stated), the cytotoxicity at 10 µM is -41.5%.
As for `Cn1cccc1-c1cc(C(=O)N2CC(c3cccnc3)C2)[nH]n1`, the figure is -13.7%; as for `CCc1nnc(CNCC2CCN(CC(O)c3ccccc3)CC2)o1` (configuration not stated), -1.49%; as for `CCNC(=O)NC(c1ccc(C)cc1)c1cccc(S(C)(=O)=O)c1` (configuration not stated), -5.82%.

The values are drawn from ChEMBL document CHEMBL4513216, “Probing the Open Global Health Chemical Diversity Library for Multistage-Active Starting Points for Next-Generation Antimalarials” (ACS Infect Dis, 2020).
